Bioassay records (PubChem)
Runt-CBFb FRET – inhibitors of human RUNX1 Runt domain binding to CBFb; inhibition, % at 20 µM; Q01196+Q13951; 0.46% of 220,000 active; Cerulean-Runt/Venus-CBFb FRET ratio 530/480, 1 h;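 active = inhibition over about 50% at 20 µM in the single-dose screen, limit read from the data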;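 note: 0% = DMSO wells and 100% = excess unlabeled CBFb competitor control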
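Doses: 20 µM compound in 1% DMSO | Material: Cerulean-labeled Runt domain protein | Amount: Each fluorescent fusion protein 100 nM | Schedule: Two 1 h room-temperature incubations shielded from light | Measured by: FRET fluorescence | Evaluation: Loss of energy transfer signal | Controls: Unlabeled CBFb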
TbHK1 inh – blocks Trypanosoma brucei hexokinase 1 activity; recombinant TbHK1, G6PDH-coupled NADH A340; inhibition, % at 10 µM; 0.11% of 220,000 active;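 active = inhibition of 50% or more in the single-dose primary screen; inactive = inhibition below 50%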
Runt-SMMHC FRET – blocks binding of human RUNX1 Runt domain to CBFb-SMMHC. inhibition, % at 20 µM. AID 1434. Q01196+Q13951. 0.74% of 220,000 active. Cerulean-Runt/Venus-CBFb-SMMHC FRET ratio 530/480, 1 h;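 active = mean inhibition across duplicate retests at 20 µM reaching about 50%, limit read from the data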;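 note: 0% = DMSO wells and 100% = wells with excess untagged CBFb-SMMHC; inhibitors lower the FRET ratio by blocking Runt binding to CBFb-SMMHC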
Hck-Nef inh – human Hck-Nef kinase inhibition. P08631. Recombinant Hck-YEEI plus Nef, Z-Lyte FRET kinase assay. inhibition, % at 20 µM. 0.68% of 220,000 active. AID 463187;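 active = Hck-Nef kinase inhibition above about 50%, limit read from the data; inactive = inhibition below that limit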;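 note: 0% = DMSO with Hck plus Nef and 100% = Hck alone without Nef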
Target sequence (P08631 whole entry, looked up): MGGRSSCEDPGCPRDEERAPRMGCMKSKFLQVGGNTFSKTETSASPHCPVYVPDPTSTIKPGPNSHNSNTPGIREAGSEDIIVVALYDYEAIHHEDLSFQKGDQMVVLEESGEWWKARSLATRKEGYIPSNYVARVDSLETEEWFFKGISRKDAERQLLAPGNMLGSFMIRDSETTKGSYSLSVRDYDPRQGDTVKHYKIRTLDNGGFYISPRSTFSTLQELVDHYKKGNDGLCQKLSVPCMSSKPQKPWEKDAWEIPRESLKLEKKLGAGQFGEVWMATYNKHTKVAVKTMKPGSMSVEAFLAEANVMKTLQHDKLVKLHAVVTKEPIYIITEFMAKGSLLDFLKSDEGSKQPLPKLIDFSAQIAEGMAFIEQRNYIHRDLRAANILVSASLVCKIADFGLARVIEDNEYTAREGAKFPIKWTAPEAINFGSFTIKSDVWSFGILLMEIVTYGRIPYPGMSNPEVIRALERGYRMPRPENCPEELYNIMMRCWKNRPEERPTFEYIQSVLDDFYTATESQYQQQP
RanGTP-Impb inh – disruptors of Ran-importin-beta complex formation – biochemical, FRET, CFP-Ran, YFP-importin-beta, homogeneous, primary screen; cell-free CFP-Ran/YFP-importin-beta FRET ratio; inhibition, % (concentration not given with the values); 1.1% of 300,000 active;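 active = more than half of the replicate wells show a fall in the fluorescence ratio signal beyond about 16%, limit read from the data, passing the limit was not always enough; inconclusive = exactly half of the replicate wells pass the set limit; inactive = fewer than half of replicates pass the limit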;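 note: 0% = DMSO wells and 100% = Ran loaded with GDP instead of GTP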
Runt-CBFb TRFRET – Runt-CBFb binding inhibition | shares compounds with Runt-CBFb FRET | inhibition, % at 20 µM | TR-FRET RUNX1 Runt domain-CBFb binding | 20% of 480 active; in the data active = inhibition above about 40%
YIC FRET counter – counter-screen: alters YIC FRET probe signal. 40% of 1,000 active. shares compounds with RanGTP-Impb inh. IC50, µM. Purified YIC probe, intramolecular FRET ratio YFP/CFP. AID 435026;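 active = fitted half-maximal inhibitory concentration no more than tenfold above the top dose tested; inconclusive = flat fit with 30 to 70% activity, or poor fit; inactive = half-maximal concentration beyond tenfold above the top dose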
Hck-Nef confirm – confirmation of Hck-Nef kinase inhibitors; shares compounds with Hck-Nef inh; Recombinant Hck-YEEI:Nef, Z-Lyte FRET kinase assay; calls only at 10 µM; 28% of 1,300 active; AID 463188;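 active = average inhibition of at least 50%, with Z-scores no higher than 3 in both the phospho-tyrosine peptide and fluorescence counterscreens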
* hit, by the source's call; i = inactive; ? = inconclusive; / = no result given. Rows were chosen to be rich in hits. Some 1.9% of all compounds tested hit in one or more screens of this group.

SMILES	Runt-CBFb FRET	TbHK1 inh	Runt-SMMHC FRET	Hck-Nef inh	RanGTP-Impb inh	YIC FRET counter	others
CCOC(=O)c1c(NC(=S)N2CCCCC2)sc2c1CCN(C(=O)OCC)C2	-1	-24	0	-4	5	/
Cc1ccc(-c2oc3ccccc3c(=O)c2OCC(=O)O)cc1	-3	-26	0	-31	2	/
COc1cc(C2NC(=O)CCC2[N+](=O)[O-])cc(Br)c1OC (stereo not drawn)	/	/	/	/	-3	/
CCC1(C)Cc2c(sc3[nH]c(=O)[nH]c(=O)c23)CS1 (stereo not drawn)	57*	42	/	0	6	/	Runt-CBFb TRFRET=18
Oc1cccc(Nc2c3ccccc3nc3ccccc23)c1	/	/	/	/	50*	>50
C=CCn1c(N)c(C(=O)OC(C)CC)c2nc3ccccc3nc21 (stereo not drawn)	66*	-19	123*	30	35*	22*	Runt-CBFb TRFRET=28
O=C(CC1C(=O)NCCN1C(=O)Nc1ccccc1)Nc1cc(Cl)cc(Cl)c1 (stereo not drawn)	/	/	/	/	-2	/
[O-][n+]1cccc2ncc3cscc3c21	1	-16	2	3	-5	/
CC(C)(C)c1ccc(C(=O)NNc2cc(N3CCCCC3)nc(N3CCCCC3)n2)cc1	-10	-6	-4	1	5	/
CC(C)c1ccc(NC2CCCN(C(=O)CSc3nncn3C)C2)cc1 (stereo not drawn)	/	/	/	/	-1	/
CCOc1ccccc1N1CCN(CC(O)COC2CCCc3ccccc32)CC1 (stereo not drawn)	/	/	/	/	2	/
CC(=O)Nc1ccc(S(=O)(=O)NCc2nc(-c3cccc(C)c3)no2)cc1	/	/	/	/	15*	39*
Cc1cccc2cc(C(c3nnnn3Cc3ccccc3)N3CCN(c4ccccc4)CC3)c(=O)[nH]c12 (stereo not drawn)	51*	-9	-1	-1	6	/	Runt-CBFb TRFRET=i
CC(C)CC(=O)NN1CCCCC1	75*	5	0	-22	9	/	Runt-CBFb TRFRET=58*
Cc1cccc(C)c1N1CCN(S(=O)(=O)c2ccc(F)cc2)CC1	0	11	-1	3	19*	>50
O=C(O[C@@H]1OC2COC(=O)c3cc(O)c(O)c(O)c3-c3c(cc(O)c(O)c3O)C(=O)O[C@@H]([C@H]1O)[C@@H]2O)c1cc(O)c(O)c(O)c1	57*	50	42	38	6	/	Runt-CBFb TRFRET=67*
Cc1[nH]nc2c1C1(CCN(Cc3ccccc3)CC1)C(C#N)=C(N)O2	8	-1	36	11	?	/
COc1ccccc1C(=O)NC(=O)COC(=O)CN1C(=O)NC(C)(C)C1=O	/	/	/	/	6	/
NC(=Nc1ccc(Br)cc1)c1ccccc1	/	/	/	/	4	/
Cc1ccc(C2NC(=O)c3c(sc(C)c3C)N2)c(O)c1 (stereo not drawn)	5	-15	21	2	24*	>50
O=C(Nc1ccc(-c2nc3ccccc3s2)c(O)c1)C1=COCCO1	59*	-13	128*	67*	-31	/	Runt-CBFb TRFRET=2
CC1CN(C(=O)CCC(=O)NCCCc2ccccc2)c2ccccc2O1 (stereo not drawn)	/	/	/	/	-4	/
CC(=O)Nc1ccc(S(=O)(=O)Nc2cc(C)cn(Cc3ccccc3)c2=O)cc1	/	/	/	/	7	/
O=c1cc(N2CCC3(CC2)OCCO3)[nH]c(=O)n1C1CCCCC1	1	-3	4	2	2	/
CN(C)CCC(O)(c1ccccc1)c1ccccc1	0	1	0	-1	1	/
SMILES	Runt-CBFb FRET	TbHK1 inh	Runt-SMMHC FRET	Hck-Nef inh	RanGTP-Impb inh	YIC FRET counter	others
c1coc(-c2nc(-c3ccco3)c(-c3ccco3)nc2-c2ccco2)c1	51*	-6	46	60*	60*	/	Runt-CBFb TRFRET=-38;Hck-Nef confirm=i
COC(=O)C1=CN(Cc2ccc(OC)c(OC)c2)C=C(C(=O)OC)C1c1cccc(O)c1	/	/	/	/	19*	17*
COC(=O)C1=C(C)NC2=C(C(=O)CCC2)C1c1cccc(C)n1 (stereo not drawn)	60*	-8	132*	22	19*	31*	Runt-CBFb TRFRET=4
S=c1[nH]nc(-c2cc3c(s2)-c2ccccc2CC3)o1	57*	-12	70*	29	17*	/	Runt-CBFb TRFRET=17
CCN1CCN(c2nc(C)nc3c2sc(=S)n3C)CC1	53*	-52	38	-23	/	/	Runt-CBFb TRFRET=-1
Cc1ccc(S(=O)(=O)N2CCCC2CNC(=O)C(=O)NCc2ccccn2)cc1 (stereo not drawn)	/	/	/	/	5	/
CCn1c(SCC(=O)c2[nH]c(C)c(C(C)=O)c2C)nnc1-c1ccccc1	-2	-14	-1	-1	7	/
Cc1cccc(N2C(=O)C(Cl)=C(N3CCOCC3)C2=O)c1	51*	-3	42	-8	3	/	Runt-CBFb TRFRET=18
CCN1/C(=C/C=C/C=C/c2sc3ccccc3[n+]2CC)Sc2ccccc21	17	-5	20	-23	0	/
NC(=O)c1ccc(F)cc1	/	0	/	0	17*	>50
O=c1oc2ccccc2cc1-c1nc(-c2cccs2)cs1	-24	-4	-129	1	-85	/
c1ccc2sc(NC3=NCN(CCN4CCOCC4)CN3)nc2c1	-2	4	1	23	28*	>50
C=CCn1c(SCC(=O)N2CCCCC2)nnc1-c1ccncc1	0	6	-2	11	36*	>50
CSc1nsc(/C=C/Nc2ccc(C)cc2)c1C#N	3	-21	-6	3	24*	>50
O=C(O)c1ccc(CN2C(=O)c3ccc(C(=O)O)cc3C2=O)cc1	/	/	/	/	1	/
O=C(Oc1c(Br)cc(C(=S)N2CCOCC2)cc1Br)c1ccc(Cl)cc1	50*	-6	24	-1	17*	>50	Runt-CBFb TRFRET=-11
Cc1ccc(S(=O)(=O)Nc2ccc3c(c2)ncn3C(C)(C)C)cc1	-2	2	1	4	3	/
c1ccc(Nc2nc3ccccc3n3nnnc23)cc1	22	-14	44	6	36*	24*
Cc1nc2ccccn2c1-c1ccnc(=S)[nH]1	60*	-35	40	-45	1	/	Runt-CBFb TRFRET=20
O=S(=O)(Nc1ccc(-c2nc3cccnc3s2)cc1)c1ccc(Cl)s1	68*	-41	/	9	?	/	Runt-CBFb TRFRET=30
COCc1ccc(CN2CCCC(CO)(Cc3ccccc3C)C2)o1 (stereo not drawn)	-1	6	0	20	23*	>50
COc1ccc(-c2c(C)sc(NC(=O)c3ccnn3C)c2C#N)cc1	57*	-13	18	4	25*	>50	Runt-CBFb TRFRET=-52
